In ChEMBL document CHEMBL1153234, “Synthesis and biological evaluation of nitrogen-containing chalcones as possible anti-inflammatory and antioxidant agents” (Bioorg Med Chem Lett, 2010):
Calls of active or inactive are those of the source. The rule behind the calls is not given here.

Legend:
[1] = Inhibition of trypsin at 10 uM
Procedure, shortened: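 Trypsin (0.075 mg/mL) was preincubated 20 min with test sample from a 1 mM stock. The reaction was stopped with 5% trichloroacetic acid and centrifuged. Acid-soluble protein was measured by the Lowry method. Salicylic acid (10^-6 M) was the reference. Values are means of n = 2.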

[2] = biological target: T1, Beta-glucuronidase (Homo sapiens) (UniProt P08236); assay: Inhibition of beta-glucuronidase at 10 uM
T1 sequence (whole entry): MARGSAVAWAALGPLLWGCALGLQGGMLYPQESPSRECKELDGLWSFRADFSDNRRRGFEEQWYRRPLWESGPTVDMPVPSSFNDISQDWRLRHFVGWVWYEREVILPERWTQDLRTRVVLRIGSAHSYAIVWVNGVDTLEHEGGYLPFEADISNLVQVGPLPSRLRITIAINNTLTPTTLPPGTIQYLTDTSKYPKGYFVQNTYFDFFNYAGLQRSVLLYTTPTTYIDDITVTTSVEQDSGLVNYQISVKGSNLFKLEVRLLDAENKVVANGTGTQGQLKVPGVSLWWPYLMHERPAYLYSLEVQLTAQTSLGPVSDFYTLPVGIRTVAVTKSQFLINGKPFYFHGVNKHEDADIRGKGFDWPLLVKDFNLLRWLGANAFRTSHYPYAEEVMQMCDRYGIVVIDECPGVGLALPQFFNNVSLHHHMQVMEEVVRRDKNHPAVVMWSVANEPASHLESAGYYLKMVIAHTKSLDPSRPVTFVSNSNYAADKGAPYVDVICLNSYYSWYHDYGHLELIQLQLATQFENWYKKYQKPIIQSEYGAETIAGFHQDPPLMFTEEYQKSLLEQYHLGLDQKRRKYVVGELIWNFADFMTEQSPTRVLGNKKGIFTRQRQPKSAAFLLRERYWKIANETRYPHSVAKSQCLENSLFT
Procedure, shortened: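 Test sample from a 1 mM stock in 0.1 M acetate buffer pH 7.4 was preincubated 5 min at 37 °C with 2.5 mM p-nitrophenyl β-D-glucopyranosiduronic acid. β-Glucuronidase was then added and the mixture incubated 30 min. The reaction was stopped with 0.5 N NaOH and read at 410 nm. Salicylic acid (1 mM) was the reference. Values are means of n = 2.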

[3] = biological target: T2, Prostaglandin G/H synthase 2 (Ovis aries) (UniProt P79208); assay: Inhibition of ovine COX2 at 1 mM by colorimetric assay
T2 sequence (whole entry): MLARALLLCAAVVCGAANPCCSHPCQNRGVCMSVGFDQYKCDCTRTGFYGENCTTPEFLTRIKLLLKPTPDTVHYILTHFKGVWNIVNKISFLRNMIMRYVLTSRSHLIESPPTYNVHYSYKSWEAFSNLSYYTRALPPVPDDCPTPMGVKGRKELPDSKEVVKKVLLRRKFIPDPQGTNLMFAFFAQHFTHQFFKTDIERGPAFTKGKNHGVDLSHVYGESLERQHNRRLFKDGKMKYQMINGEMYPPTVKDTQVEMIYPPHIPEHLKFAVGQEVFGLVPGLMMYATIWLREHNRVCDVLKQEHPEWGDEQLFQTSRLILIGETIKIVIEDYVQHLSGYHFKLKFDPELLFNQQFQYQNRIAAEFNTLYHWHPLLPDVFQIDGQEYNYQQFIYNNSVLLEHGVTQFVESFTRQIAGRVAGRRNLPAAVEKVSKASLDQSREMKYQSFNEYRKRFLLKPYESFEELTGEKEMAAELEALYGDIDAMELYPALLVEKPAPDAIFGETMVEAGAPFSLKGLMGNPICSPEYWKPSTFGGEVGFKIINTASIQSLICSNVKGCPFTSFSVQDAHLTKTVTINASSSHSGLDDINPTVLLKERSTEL
Procedure, shortened: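 Ovine COX-2 was tested with a colorimetric screening kit. Enzyme, heme and assay buffer were preincubated 5 min at 25 °C with test sample added from a 1 mM solution. Colorimetric substrate and arachidonic acid were then added, followed by a further 5 min at 25 °C. Absorbance was read at 590 nm, and % activity = inhibitor-well/no-inhibitor-well absorbance × 100. Values are means of n = 2.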

[4] = test system: Radical scavenging activity; assay: Antioxidant activity assessed as DPPH radical scavenging activity at 10 uM; type: functional
Procedure, shortened: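 Test sample from a 1 mM stock in absolute ethanol was mixed with DPPH radical (10^-4 M in absolute ethanol). Absorbance was read at 517 nm after 20 min. Quercetin served as reference. Values are means of n = 2.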

[5] = biological target: T3, Prostaglandin G/H synthase 1 (Ovis aries) (UniProt P05979); details: at 1 mM
T3 sequence (whole entry): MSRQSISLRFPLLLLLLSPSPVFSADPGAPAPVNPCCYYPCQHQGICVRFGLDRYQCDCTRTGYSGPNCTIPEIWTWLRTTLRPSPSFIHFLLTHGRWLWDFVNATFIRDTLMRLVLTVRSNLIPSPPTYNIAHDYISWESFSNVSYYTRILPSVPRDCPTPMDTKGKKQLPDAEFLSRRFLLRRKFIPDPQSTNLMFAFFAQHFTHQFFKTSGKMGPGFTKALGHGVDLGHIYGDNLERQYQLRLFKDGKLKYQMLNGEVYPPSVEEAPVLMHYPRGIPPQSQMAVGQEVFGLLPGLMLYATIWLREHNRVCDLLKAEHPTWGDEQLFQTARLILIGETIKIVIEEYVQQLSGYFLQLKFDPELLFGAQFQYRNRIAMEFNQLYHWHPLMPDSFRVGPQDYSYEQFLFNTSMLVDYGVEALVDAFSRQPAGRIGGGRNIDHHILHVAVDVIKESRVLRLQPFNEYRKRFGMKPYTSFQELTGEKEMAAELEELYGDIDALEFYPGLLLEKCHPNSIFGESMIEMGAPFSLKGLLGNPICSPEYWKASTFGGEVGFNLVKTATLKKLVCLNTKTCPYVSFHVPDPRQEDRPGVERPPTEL

Compound | inhibition [1] | inhibition [2] | inhibition [3] [%] | Activity [4] | inhibition [5] [%]
COc1cc(OC)c(C(=O)/C=C/c2cccc(F)c2)c(O)c1CN1CCOCC1 | 19.5% | 10.8% | 38.9 | 24% | –
O=c1c(O)c(-c2ccc(O)c(O)c2)oc2cc(O)cc(O)c12 | – | – | – | 86.3% | –
COc1cc(OC)c(C(=O)/C=C/c2ccccc2Br)c(O)c1CN1CCCCC1 | 2.1% | 39.9% | 69.8 | 58.3% | –
CC(=O)Oc1ccccc1C(=O)O | – | – | 35.1 | – | –
COc1cc(OC)c(C(=O)/C=C/c2ccccc2Cl)c(O)c1CN1CCCCC1 | 0.7% | 31.2% | 91.5 | 18.4% | 30.4
O=C(O)c1ccccc1O | 89.2% | 23.3% | – | – | –
COc1cc(OC)c(C(=O)/C=C/c2cccc(Cl)c2)c(O)c1CN1CCN(C)CC1 | 1.3% | 23.7% | 77.8 | 5.2% | 28.7
COc1cc(OC)c(C(=O)/C=C/c2ccccc2Br)c(O)c1CN1CCOCC1 | 1.6% | 32.8% | 42.3 | 16.7% | –
COc1cc(OC)c(C(=O)/C=C/c2cccc(Br)c2)c(O)c1CN1CCN(C)CC1 | 1.4% | 75.4% | 33.3 | 37% | –
COc1cc(OC)c(C(=O)/C=C/c2ccccc2F)c(O)c1CN1CCCCC1 | 1.4% | 56.6% | 19.9 | inactive | –
COc1cc(OC)c(C(=O)/C=C/c2ccccc2Cl)c(O)c1CN1CCCC1 | 0.8% | 32.4% | 42.5 | 7.89% | –
COc1cc(OC)c(C(=O)/C=C/c2ccccc2Cl)c(O)c1CN1CCOCC1 | inactive | 48.1% | 25.6 | 24.8% | –
COc1cc(OC)c(C(=O)/C=C/c2ccccc2F)c(O)c1CN1CCOCC1 | 2% | 21.8% | 27.1 | 19.2% | –
COc1cc(OC)c(C(=O)/C=C/c2ccccc2Br)c(O)c1CN1CCCC1 | 1.5% | 34.7% | 20.4 | 25% | –
COc1cc(OC)c(C(=O)/C=C/c2cccc(Cl)c2)c(O)c1CN1CCCCC1 | 0.5% | 66% | 87.9 | 20.9% | 25.2
COc1cc(OC)c(C(=O)/C=C/c2cccc(F)c2)c(O)c1CN1CCCCC1 | – | 7.06% | 21.7 | 14.6% | –
COc1cc(O)c(CN2CCCC2)c(O)c1C(=O)/C=C/c1ccccc1F | 1.2% | inactive | 21.4 | 32.9% | –
COc1cc(OC)c(C(=O)/C=C/c2ccccc2F)c(O)c1CN1CCN(C)CC1 | inactive | inactive | 44.9 | 35.3% | 19.2
COc1cc(OC)c(C(=O)/C=C/c2cccc(Cl)c2)c(O)c1CN1CCCC1 | 0.9% | 14.8% | 29.6 | 3.1% | –
COc1cc(OC)c(C(=O)/C=C/c2cccc(F)c2)c(O)c1CN1CCN(C)CC1 | inactive | 26.7% | 24.6 | 18.4% | –
COc1cc(OC)c(C(=O)/C=C/c2cccc(Br)c2)c(O)c1CN1CCCCC1 | 2.8% | 15.4% | 87.5 | 33% | 21.7
COc1cc(OC)c(C(=O)/C=C/c2cccc(Br)c2)c(O)c1CN1CCOCC1 | 1.2% | 29.3% | 22.4 | 10.1% | –
COc1cc(OC)c(C(=O)/C=C/c2cccc(F)c2)c(O)c1CN1CCCC1 | 1.3% | 19.4% | 21.4 | 11.7% | –
COc1cc(OC)c(C(=O)/C=C/c2ccccc2Br)c(O)c1CN1CCN(C)CC1 | 1.2% | 42% | 48.9 | 27.8% | –
COc1cc(OC)c(C(=O)/C=C/c2cccc(Br)c2)c(O)c1CN1CCCC1 | 1.3% | 59.8% | 19.9 | 35.7% | –
COc1cc(OC)c(C(=O)/C=C/c2ccccc2Cl)c(O)c1CN1CCN(C)CC1 | 0.1% | 35.5% | 68.8 | 10.8% | 11.9
COc1cc(OC)c(C(=O)/C=C/c2cccc(Cl)c2)c(O)c1CN1CCOCC1 | 1.1% | 13.9% | 48.2 | 21.9% | –
